Data: ChEMBL document CHEMBL4665829, “Synthesis, Structure-Activity Relationship, and Antimalarial Efficacy of 6-Chloro-2-arylvinylquinolines” (J Med Chem, 2020)
pEC50: −log10 of the molar value. Activity calls are given as the source filed them. The calls are words filed in the database; no cut-off is given here.

Legend:
[1] = Drug level in mouse liver microsomes treated with N1,N1-diethyl-N4-(6-methoxy-2-(4-nitrostyryl)quinolin-4-yl)pentane-1,4-diamine measured up to 60 mins by LC-MS analysis; assay type: ADME, Microsome; details: 1 h
In short: (§1)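 Microsomal incubations: mouse liver microsomes at 0.5 mg/mL, 1 μM compound, pH 7.4 phosphate, 37 °C, NADPH-regenerating system. The metabolite mixture was analysed by LC–MS after 15, 30 and 60 min.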

[2] = Drug level in mouse liver microsomes treated with 6-chloro-N-(4-morpholinobutyl)-2-(2-(pyridin-4-yl)vinyl)quinolin-4-amine measured up to 60 mins by LC-MS analysis; assay type: ADME, Microsome; details: 1 h; in short: as §1
[3] = test system: Plasmodium falciparum; experiment: Antiplasmodial activity against late trophozoite synchronized chloroquine-resistant Plasmodium falciparum Dd2 reduction in microbial growth at 5 times of EC50 after 12 hrs by YOYO-1 staining-based flow cytometric analysis; assay type: functional, organism-based
In short: (§2)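 Dd2 cultures tightly synchronized by magnetic separation and sorbitol were dosed at 5 × EC50 at 6, 18, 30 or 42 h post-invasion. Controls: DHA 50 nM, atovaquone 6.6 nM, DMSO 0.1%. Sampled every 12 h for Giemsa thin smears and for flow cytometry: glutaraldehyde/paraformaldehyde fixation, Triton permeabilization, RNAse, 500 nM YOYO-1, 500,000 events/sample. Three independent biological replicates.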

[4] = test system: Hemozoin; experiment: Inhibition of beta-hematin formation after 16 hrs by inverted microscopic analysis; details: dose microM 12.5-200, time 16.0 hrs
In short: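 Hemin (2 mM stock in 0.1 M NaOH; 100 μM final), propionate buffer pH 5.2 and sonicated phosphatidylcholine were incubated with a compound concentration series for 16 h at 37 °C with gentle shaking. Crystals were imaged by inverted microscope before quenching with 7.5% SDS in bicarbonate, pH 9.1. Free hemin was measured at 405 nm against a 0–16 μM calibration. Three independent experiments.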

[5] = test system: Plasmodium falciparum; experiment: Antiplasmodial activity against synchronous gametocyte late stage of Plasmodium falciparum 3D7 harboring luc7 incubated for 72 hrs by ONE-Glo luciferase assay; assay type: functional, organism-based; details: 3D7, 72 h
In short: (§3)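 Gametocytes of P. falciparum 3D7 luc7 induced by nutrient starvation, cultured in heparin medium to remove asexual stages, Percoll-purified as early (II–III) or late (IV–V) stage. 50,000 gametocytes/well exposed 72 h to a 19-point gradient, 0.038 nM–10 μM. ONE-Glo luciferase read after 5 min. EC50 by nonlinear curve fit; three experiments.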

[6] = Selectivity index, ratio of EC50 for cytotoxicity against human HepG2 cells to antiplasmodial activity against chloroquine-resistant Plasmodium falciparum Dd2; assay type: toxicity, cell-based; details: read-out: Ratio EC50
[7] = Half life in mouse liver microsomes at 1 uM after 60 mins in presence of NADPH by LC-MS analysis; assay type: ADME, Microsome; details: 1 h
In short: (§4)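 Mouse liver microsomes (0.5 mg/mL final protein) in 0.1 M phosphate, pH 7.4, with compound at 1 μM, 37 °C with shaking. Aliquots were quenched in cold acetonitrile and centrifuged; LC–MS gave parent peak area at 60 min relative to 0 min.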

[8] = Resistant index, ratio of EC50 for antiplasmodial activity against chloroquine-resistant Plasmodium falciparum Dd2 to antiplasmodial activity against chloroquine-sensitive Plasmodium falciparum 3D7; assay type: functional
[9] = test system: Plasmodium berghei; experiment: Antiplasmodial activity against Plasmodium berghei ANKA expressing luciferase infected in Swiss Webster mouse at 100 mg/kg, po for 5 days using monophosphate salt form of compound by luminescence based assay; assay type: functional, organism-based; details: time 5.0 day
In short: (§5)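 Female Swiss Webster mice got 10³ RBC infected with luciferase-expressing P. berghei ANKA. From 48 h post-infection, groups of five were gavaged once daily for 5 days in 2% methylcellulose/0.5% Tween 80, against a vehicle control. On day 7, mice received 150 mg/kg D-luciferin in PBS, and bioluminescence was imaged by IVIS as a measure of parasite load.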

[10] = test system: Plasmodium falciparum; experiment: Antiplasmodial activity against chloroquine-resistant Plasmodium falciparum Dd2 infected in human erythrocytes assessed as reduction in microbial growth after 72 hrs by SYBR green I staining based fluorescence assay; assay type: functional, organism-based; details: Dd2, Erythrocyte
In short: (§6)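 SYBR Green I assay: twofold serial dilutions on P. falciparum cultures at 1% parasitemia, 1% hematocrit, 37 °C, 5% CO₂, 72 h, max 0.1% DMSO. DMSO and CQ as growth and inhibition controls. Plates frozen at −80 °C, thawed, lysed in Tris/saponin/EDTA/Triton buffer with 0.01% SYBR Green I, 1 h dark at room temperature. Fluorescence read at 485 ex/530 em. EC50 by nonlinear dose–response fit.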

[11] = test system: Plasmodium falciparum; experiment: Antiplasmodial activity against synchronous gametocyte early stage of Plasmodium falciparum 3D7 harboring luc7 incubated for 72 hrs by ONE-Glo luciferase assay; assay type: functional, organism-based; details: 3D7, 72 h; in short: as §3
[12] = test system: Plasmodium falciparum; experiment: Parasiticidal activity against chloroquine-resistant Plasmodium falciparum Dd2 infected in RBC assessed as reduction in parasitemia at 5 times of EC50 incubated for 6 to 48 hrs followed by compound washout and then incubated for 96 hrs by Giemsa staining based microscopic analysis; assay type: functional, organism-based; details: time hrs 6-48
In short: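 Controls: 0.15% DMSO, DHA 50 nM, atovaquone 6.6 nM. Drug removed by three RPMI washes, then parasitemia followed daily for 96 h by Giemsa thin smears. Three independent biological replicates.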

[13] = test system: Plasmodium berghei; experiment: Antiplasmodial activity against Plasmodium berghei ANKA expressing luciferase infected in Swiss Webster mouse at 25 mg/kg, po for 5 days using monophosphate salt form of compound by luminescence based assay; assay type: functional, organism-based; details: time 5.0 day; in short: as §5
[14] = Intrinsic clearance in mouse liver microsomes assessed as parent compound at 1 uM after 60 mins in presence of NADPH by LC-MS analysis; assay type: ADME, Microsome; in short: as §4
[15] = Stability of compound in mouse liver microsomes assessed as parent compound remaining at 1 uM after 60 mins in presence of NADPH by LC-MS analysis; assay type: ADME, Microsome; details: 1 h; in short: as §4
[16] = test system: Plasmodium falciparum; experiment: Antiplasmodial activity against chloroquine-sensitive Plasmodium falciparum 3D7 infected in human erythrocytes assessed as reduction in microbial growth after 72 hrs by SYBR green I staining based fluorescence assay; assay type: functional, organism-based; details: 3D7, Erythrocyte; in short: as §6
[17] = test system: Plasmodium falciparum; experiment: Antiplasmodial activity against late trophozoite synchronized chloroquine-resistant Plasmodium falciparum Dd2 reduction in microbial growth at 5 times of EC50 after 12 hrs by Giemsa staining-based microscopic analysis; assay type: functional, organism-based; in short: as §2
[18] = test system: HepG2; experiment: Cytotoxicity against human HepG2 cells assessed as reduction in cell viability after 48 hrs by MTS assay; assay type: cell-based; details: HepG2, 48 h
In short: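 HepG2 cells were seeded at 2250 per well and grown 24 h at 37 °C, 5% CO₂. Serial dilutions starting at 25 μM were added for a further 48 h. MTS was then added for 3 h at 37 °C and absorbance read at 490 nm. EC₅₀ came from nonlinear dose–response fits.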

[19] = Drug level in mouse liver microsomes treated with N1-(6-chloro-2-(4-fluorostyryl)quinolin-4-yl)-N2,N2-dimethylethane-1,2-diamine measured up to 60 mins by LC-MS analysis; assay type: ADME, Microsome; details: 1 h; in short: as §1
[20] = Drug level in mouse liver microsomes treated with 6-chloro-2-(4-fluorostyryl)-N-(2-(4-methylpiperazin-1-yl)ethyl)quinolin-4-amine measured up to 60 mins by LC-MS analysis; assay type: ADME, Microsome; details: 1 h; in short: as §1

Which Drug uptake [1] does the source give for `CCN(CC)CCCC(C)Nc1cc(/C=C/c2ccc([N+](=O)[O-])cc2)nc2ccc(O)cc12` (stereo unspecified) here?
Its Drug uptake is “Active”.

For `NCCCCNc1cc(/C=C/c2ccncc2)nc2ccc(Cl)cc12`, which Drug uptake [2] is on record?
The Drug uptake was “Active”.

For `CN1CCN(CCNc2cc(/C=C/c3ccc(F)cc3)nc3ccc(Cl)cc23)CC1`, which Activity [3] is on record?
Its Activity is “Active”.

What about the inhibition [4] of the same compound?
Its inhibition is “Dose-dependent effect”.

And the pEC50 [5]?
Its pEC50 is 5.60.

What about the selectivity ratio [6] of the same compound?
Its selectivity ratio is 209.

And the t1/2 [7]?
Its t1/2 is 1 h.

And the Ratio EC50 [8]?
Its Ratio EC50 is 1.

And the Activity [9]?
The Activity was “Active”.

And the pEC50 [10]?
The pEC50 was 7.82.

What about the pEC50 [11] of the same compound?
Its pEC50 is 6.04.

What about the Activity [12] of the same compound?
Its Activity is “Active”.

And the Activity [13]?
Its Activity is “inactive”.

What about the CLH [14] of the same compound?
The CLH was 23 µL/min/mg.

And the Stabilty [15]?
The Stabilty was 50.2%.

What about the pEC50 [16] of the same compound?
The pEC50 was 7.80.

What about the Activity [17] of the same compound?
The Activity was “Active”.

And the pEC50 [18]?
Its pEC50 is 5.50.

For `OCCNCCCCNc1cc(/C=C/c2ccncc2)nc2ccc(Cl)cc12`, which Drug uptake [2] is on record?
Its Drug uptake is “Active”.

Which Drug uptake [19] does the source give for `NCCNc1cc(/C=C/c2ccc(F)cc2)nc2ccc(Cl)cc12` here?
The Drug uptake was “Active”.

Which Drug uptake [20] does the source give for `Fc1ccc(/C=C/c2cc(NCCN3CCNCC3)c3cc(Cl)ccc3n2)cc1` here?
Its Drug uptake is “Active”.
